Laboratory results published in ChEMBL document CHEMBL1126910, “18F-labeled benzamides for studying the dopamine D2 receptor with positron emission tomography” (J Med Chem, 1993).

Legend:
[1] = biological target: D(3) dopamine receptor (Rattus norvegicus); assay: In vitro binding affinity on D3 receptor is inhibition of binding of [125I]- NCQ 298 to Sf9 cells infected with recombinant baculovirus
D(2) dopamine receptor = D(2) dopamine receptor (Rattus norvegicus, UniProt P61169); assay: Inhibition of [125I]- NCQ 298 binding to D2 receptor of rat striatal tissue; format: tissue-based, Striatum
Rattus norvegicus [2] = assay: In vivo blood concentration of [18F]-labeled compound by rat brain at 2 hr; format: functional, organism-based
In short: (§1)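 Sprague–Dawley rats (200–300 g) under ketamine/xylazine anesthesia given 0.5–1.0 mL of 0.9% saline containing 18F-labeled ligand (20–150 μCi) i.v. via femoral vein. Killed by decapitation at set times (5 min to 5 h). A blood sample was taken and gamma-counted, expressed as % ID/g of blood. Mean ± SEM, n = 4-8.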

Rattus norvegicus [3] = assay: In vivo brain uptake of [18F]-labeled compound by rat brain at 1 hr; format: functional, organism-based
In short: (§2)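 Sprague–Dawley rats (200–300 g), anesthetized with ketamine/xylazine, received 18F-labeled ligand (20–150 μCi) in 0.5–1.0 mL 0.9% saline i.v. (femoral vein). Decapitated at set intervals from 5 min to 5 h. Whole brain removed, weighed and gamma-counted, expressed as % ID/brain and % ID/g brain. Mean ± SEM, n = 4-8.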

Rattus norvegicus [4] = assay: In vivo brain uptake of [18F]-labeled compound by rat brain at 5 min; format: functional, organism-based
In short: as §2

Rattus norvegicus [5] = assay: In vivo brain uptake of [18F]-labeled compound by rat brain at 3h; format: functional, organism-based
In short: as §2

Rattus norvegicus [6] = assay: In vivo blood concentration of [18F]-labeled compound by rat brain at 30 min; format: functional, organism-based
In short: as §1

Rattus norvegicus [7] = assay: In vivo blood concentration of [18F]-labeled compound by rat brain at 5 min; format: functional, organism-based
In short: as §1

[8] = biological target: T1, Adrenergic receptor alpha-2 (Rattus norvegicus, UniProt P22086+P19328+P22909); assay: In vitro binding affinity on alpha-2 receptor is inhibition of binding of [3H]- rauwolscine to rat cortex
T1 sequence (P22086 whole entry): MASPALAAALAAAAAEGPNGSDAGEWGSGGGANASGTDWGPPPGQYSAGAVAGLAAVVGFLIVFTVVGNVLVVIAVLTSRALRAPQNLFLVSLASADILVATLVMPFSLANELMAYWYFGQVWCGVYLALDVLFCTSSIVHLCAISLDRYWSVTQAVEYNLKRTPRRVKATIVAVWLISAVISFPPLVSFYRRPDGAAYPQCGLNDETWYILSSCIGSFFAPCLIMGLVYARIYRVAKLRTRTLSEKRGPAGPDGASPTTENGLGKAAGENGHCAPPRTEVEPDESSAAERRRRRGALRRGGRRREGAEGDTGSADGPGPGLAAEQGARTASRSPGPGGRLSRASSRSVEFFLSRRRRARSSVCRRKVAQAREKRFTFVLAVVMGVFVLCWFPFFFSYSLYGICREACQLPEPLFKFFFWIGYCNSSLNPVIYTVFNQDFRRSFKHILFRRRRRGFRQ
T1 sequence (P19328 whole entry): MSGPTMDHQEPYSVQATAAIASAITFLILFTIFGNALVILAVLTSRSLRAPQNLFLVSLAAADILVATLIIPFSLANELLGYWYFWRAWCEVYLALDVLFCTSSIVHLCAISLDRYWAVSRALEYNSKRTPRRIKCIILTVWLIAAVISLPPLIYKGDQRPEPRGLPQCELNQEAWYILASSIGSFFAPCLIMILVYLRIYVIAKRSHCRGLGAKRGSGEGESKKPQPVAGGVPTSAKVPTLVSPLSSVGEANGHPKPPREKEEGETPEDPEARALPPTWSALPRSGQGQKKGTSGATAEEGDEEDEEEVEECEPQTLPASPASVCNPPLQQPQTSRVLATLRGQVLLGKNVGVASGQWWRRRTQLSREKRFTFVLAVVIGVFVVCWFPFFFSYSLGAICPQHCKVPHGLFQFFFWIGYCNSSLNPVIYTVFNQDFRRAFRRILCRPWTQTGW
T1 sequence (P22909 whole entry): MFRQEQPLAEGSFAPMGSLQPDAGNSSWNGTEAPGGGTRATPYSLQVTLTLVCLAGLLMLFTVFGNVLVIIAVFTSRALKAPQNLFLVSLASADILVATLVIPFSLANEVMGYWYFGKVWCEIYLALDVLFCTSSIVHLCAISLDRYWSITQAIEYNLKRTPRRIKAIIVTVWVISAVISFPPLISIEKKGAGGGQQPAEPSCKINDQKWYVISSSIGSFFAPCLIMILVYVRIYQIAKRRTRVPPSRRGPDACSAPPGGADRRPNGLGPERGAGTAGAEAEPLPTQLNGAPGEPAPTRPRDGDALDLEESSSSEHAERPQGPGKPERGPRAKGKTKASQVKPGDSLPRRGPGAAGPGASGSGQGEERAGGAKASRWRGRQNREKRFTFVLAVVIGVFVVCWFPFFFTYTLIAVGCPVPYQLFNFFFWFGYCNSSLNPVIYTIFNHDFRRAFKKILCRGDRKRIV
In short: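 Rat cerebral cortex membranes, 2 nM [3H]rauwolscine in 20 mM HEPES pH 7.4, run in triplicate; nonspecific with 10 μM phentolamine; 20 °C, 30 min; glass fiber filtration, liquid scintillation counting. IC50 by curve fitting, converted to Ki via Cheng–Prusoff.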

Rattus norvegicus [9] = assay: In vivo blood concentration of [18F]-labeled compound by rat brain at 3h; format: functional, organism-based
In short: as §1

Rattus norvegicus [10] = assay: In vivo blood concentration of [18F]-labeled compound by rat brain at 5 hr; format: functional, organism-based
In short: as §1

Rattus norvegicus [11] = assay: In vivo brain uptake of [18F]-labeled compound by rat brain at 4 hr; format: functional, organism-based
In short: as §2

[12] = Partition coefficient (logP); format: physicochemical; settings: C-18 reversed-phase HPLC
In short: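 Lipophilicity measured as log P by the C-18 reversed-phase HPLC method of Kraak et al.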

Rattus norvegicus [13] = assay: In vivo brain uptake of [18F]-labeled compound by rat brain at 2 hr; format: functional, organism-based
In short: as §2

Rattus norvegicus [14] = assay: In vivo brain uptake of [18F]-labeled compound by rat brain at 30 min; format: functional, organism-based
In short: as §2

Rattus norvegicus [15] = assay: In vivo blood concentration of [18F]-labeled compound by rat brain at 1 hr; format: functional, organism-based
In short: as §1

Rattus norvegicus [16] = assay: In vivo blood concentration of [18F]-labeled compound by rat brain at 4 hr; format: functional, organism-based
In short: as §1

[17] = biological target: Serotonin 2 (5-HT2) receptor (Rattus norvegicus, UniProt P30994+P08909+P14842); assay: In vitro binding affinity on 5-hydroxytryptamine 2 receptor is inhibition of binding of [125I]- I-LSD to P11 cells
In short: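 Competition binding on membranes from P11 cells (pituitary tumor 7315A line, 5-HT2 without D2 or other serotonin subtypes); 0.4–0.5 nM [125I]I-LSD in 50 mM Tris-HCl pH 7.4; 1 μM ketanserin defines nonspecific; 37 °C, 60 min; filtration, gamma counting. IC50 from curve fitting, Ki by Cheng–Prusoff.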

Rattus norvegicus [18] = assay: In vivo brain uptake of [18F]-labeled compound by rat brain at 5 hr; format: functional, organism-based
In short: as §2

Chain of D(2) dopamine receptor (P61169 whole entry): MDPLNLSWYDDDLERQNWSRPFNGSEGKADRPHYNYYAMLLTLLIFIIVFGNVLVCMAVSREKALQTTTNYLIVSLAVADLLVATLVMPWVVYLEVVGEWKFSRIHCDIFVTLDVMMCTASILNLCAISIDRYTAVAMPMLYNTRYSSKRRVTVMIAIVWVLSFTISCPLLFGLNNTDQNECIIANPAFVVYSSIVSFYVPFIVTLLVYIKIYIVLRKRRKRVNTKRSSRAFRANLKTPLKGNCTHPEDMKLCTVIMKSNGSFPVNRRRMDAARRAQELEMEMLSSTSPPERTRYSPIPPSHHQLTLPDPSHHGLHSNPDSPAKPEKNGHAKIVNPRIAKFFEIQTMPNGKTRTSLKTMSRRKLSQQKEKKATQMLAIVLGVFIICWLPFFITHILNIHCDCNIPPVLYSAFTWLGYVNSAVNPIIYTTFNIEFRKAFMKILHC

Structure (SMILES): CCN1CCC[C@H]1CNC(=O)c1c(O)c(I)cc(OC)c1OC [IOXIPRIDE]
- Ki [1]: 0.16 nM

Structure (SMILES): COc1cc(Br)cc(C(=O)NC2CC3CCCC(C2)N3Cc2ccccc2)c1OC (stereo not drawn)
- Ki (D(2) dopamine receptor): 0.033 nM

Structure (SMILES): COc1cccc(C(=O)NC2CCN(Cc3ccc(F)cc3)CC2)c1OC
- ID/g (Rattus norvegicus [2]): 0.029%
- ID/brain (Rattus norvegicus [3]): 0.57%
- ID/g (Rattus norvegicus [3]): 0.36%
- ID/brain (Rattus norvegicus [4]): 1.28%
- ID/g (Rattus norvegicus [4]): 0.81%
- ID/brain (Rattus norvegicus [5]): 0.38%
- ID/g (Rattus norvegicus [5]): 0.25%
- ID/g (Rattus norvegicus [6]): 0.066%
- ID/g (Rattus norvegicus [7]): 0.155%
- Ki [8]: 3000 nM
- ID/g (Rattus norvegicus [9]): 0.017%
- ID/g (Rattus norvegicus [10]): 0.012%
- ID/brain (Rattus norvegicus [11]): 0.17%
- ID/g (Rattus norvegicus [11]): 0.11%
- logP [12]: 2.83
- ID/brain (Rattus norvegicus [13]): 0.5%
- ID/g (Rattus norvegicus [13]): 0.33%
- ID/brain (Rattus norvegicus [14]): 0.61%
- ID/g (Rattus norvegicus [14]): 0.39%
- Ki (D(2) dopamine receptor): 0.38 nM
- Ki [1]: 5.91 nM
- ID/g (Rattus norvegicus [15]): 0.043%
- ID/g (Rattus norvegicus [16]): 0.01%
- Ki [17]: 1840 nM
- ID/brain (Rattus norvegicus [18]): 0.19%
- ID/g (Rattus norvegicus [18]): 0.12%

Structure (SMILES): COc1cccc(C(=O)NC2CCN(Cc3ccccc3)CC2)c1OC
- Ki (D(2) dopamine receptor): 0.63 nM

Structure (SMILES): COc1cc(Br)cc(C(=O)NC2CCN(Cc3ccc(F)cc3)CC2)c1OC
- ID/g (Rattus norvegicus [2]): 0.016%
- ID/brain (Rattus norvegicus [3]): 0.36%
- ID/g (Rattus norvegicus [3]): 0.2%
- ID/brain (Rattus norvegicus [4]): 1.12%
- ID/g (Rattus norvegicus [4]): 0.58%
- ID/brain (Rattus norvegicus [5]): 0.2%
- ID/g (Rattus norvegicus [5]): 0.1%
- ID/g (Rattus norvegicus [6]): 0.036%
- ID/g (Rattus norvegicus [7]): 0.088%
- Ki [8]: 3000 nM
- ID/g (Rattus norvegicus [9]): 0.013%
- ID/g (Rattus norvegicus [10]): 0.012%
- ID/brain (Rattus norvegicus [11]): 0.21%
- ID/g (Rattus norvegicus [11]): 0.12%
- ID/brain (Rattus norvegicus [13]): 0.27%
- ID/g (Rattus norvegicus [13]): 0.14%
- ID/brain (Rattus norvegicus [14]): 0.55%
- ID/g (Rattus norvegicus [14]): 0.32%
- ID/g (Rattus norvegicus [15]): 0.025%
- ID/g (Rattus norvegicus [16]): 0.012%
- Ki [17]: 94 nM
- ID/brain (Rattus norvegicus [18]): 0.2%
- ID/g (Rattus norvegicus [18]): 0.12%

Structure (SMILES): COc1cc(N)c(Cl)cc1C(=O)NC1CCN(Cc2ccccc2)CC1 [CLEBOPRIDE]
- Ki [8]: 600 nM
- Ki [17]: 89 nM

Structure (SMILES): COc1cccc(C(=O)NC2CC3CCCC(C2)N3Cc2ccccc2)c1OC (stereo not drawn)
- Ki (D(2) dopamine receptor): 0.038 nM

Structure (SMILES): COc1cccc(C(=O)NC2CC3CCCC(C2)N3Cc2ccc(F)cc2)c1OC (stereo not drawn)
- ID/g (Rattus norvegicus [2]): 0.024%
- ID/brain (Rattus norvegicus [3]): 0.31%
- ID/g (Rattus norvegicus [3]): 0.23%
- ID/brain (Rattus norvegicus [4]): 0.64%
- ID/g (Rattus norvegicus [4]): 0.39%
- ID/brain (Rattus norvegicus [5]): 0.37%
- ID/g (Rattus norvegicus [5]): 0.23%
- ID/g (Rattus norvegicus [6]): 0.089%
- ID/g (Rattus norvegicus [7]): 0.156%
- Ki [8]: 1300 nM
- ID/g (Rattus norvegicus [9]): 0.019%
- ID/g (Rattus norvegicus [10]): 0.005%
- ID/brain (Rattus norvegicus [11]): 0.36%
- ID/g (Rattus norvegicus [11]): 0.22%
- logP [12]: 2.86
- ID/brain (Rattus norvegicus [13]): 0.44%
- ID/g (Rattus norvegicus [13]): 0.27%
- ID/brain (Rattus norvegicus [14]): 0.35%
- ID/g (Rattus norvegicus [14]): 0.2%
- ID/g (Rattus norvegicus [15]): 0.044%
- ID/g (Rattus norvegicus [16]): 0.013%
- Ki [17]: 84 nM
- ID/brain (Rattus norvegicus [18]): 0.23%
- ID/g (Rattus norvegicus [18]): 0.14%

Structure (SMILES): COc1cc(N)c(Cl)cc1C(=O)NC1CCN(Cc2ccc(F)cc2)CC1
- Ki [8]: 1300 nM
- Ki [17]: 283 nM

Structure (SMILES): COc1cc(Br)cc(C(=O)NC2CCN(Cc3ccccc3)CC2)c1OC
- Ki (D(2) dopamine receptor): 0.31 nM

Structure (SMILES): COc1cc(N)c(Cl)cc1C(=O)NC1CC2CCCC(C1)N2Cc1ccccc1 (stereo not drawn)
- Ki (D(2) dopamine receptor): 0.036 nM

Structure (SMILES): COc1cc(Br)cc(C(=O)NC2CC3CCCC(C2)N3Cc2ccc(F)cc2)c1OC (stereo not drawn)
- Ki [8]: 1900 nM
- Ki (D(2) dopamine receptor): 0.02 nM
- Ki [17]: 3.1 nM

Structure (SMILES): COc1cc(N)c(Cl)cc1C(=O)N[C@@H]1C[C@H]2CCC[C@@H](C1)N2Cc1ccc(F)cc1
- Ki (D(2) dopamine receptor): > 10 nM
- Ki [17]: 2200 nM
